# Screens: PubChem BioAssay, Sanford-Burnham Center for Chemical Genomics
# HKDC1 inh = blocks human hexokinase HKDC1 activity. Q2TB90. recombinant HKDC1, G6PDH/diaphorase resazurin coupled fluorescence. inhibition, % at 20 µM. hit rate 0.16% among 340,000. AID 493160;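 active = inhibition above about 35% when tested at 20 µM, limit read from the data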;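 also: plate controls were DMSO wells with enzyme for no effect and DMSO wells lacking enzyme for full effect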
# Target sequence (Q2TB90 whole entry, looked up): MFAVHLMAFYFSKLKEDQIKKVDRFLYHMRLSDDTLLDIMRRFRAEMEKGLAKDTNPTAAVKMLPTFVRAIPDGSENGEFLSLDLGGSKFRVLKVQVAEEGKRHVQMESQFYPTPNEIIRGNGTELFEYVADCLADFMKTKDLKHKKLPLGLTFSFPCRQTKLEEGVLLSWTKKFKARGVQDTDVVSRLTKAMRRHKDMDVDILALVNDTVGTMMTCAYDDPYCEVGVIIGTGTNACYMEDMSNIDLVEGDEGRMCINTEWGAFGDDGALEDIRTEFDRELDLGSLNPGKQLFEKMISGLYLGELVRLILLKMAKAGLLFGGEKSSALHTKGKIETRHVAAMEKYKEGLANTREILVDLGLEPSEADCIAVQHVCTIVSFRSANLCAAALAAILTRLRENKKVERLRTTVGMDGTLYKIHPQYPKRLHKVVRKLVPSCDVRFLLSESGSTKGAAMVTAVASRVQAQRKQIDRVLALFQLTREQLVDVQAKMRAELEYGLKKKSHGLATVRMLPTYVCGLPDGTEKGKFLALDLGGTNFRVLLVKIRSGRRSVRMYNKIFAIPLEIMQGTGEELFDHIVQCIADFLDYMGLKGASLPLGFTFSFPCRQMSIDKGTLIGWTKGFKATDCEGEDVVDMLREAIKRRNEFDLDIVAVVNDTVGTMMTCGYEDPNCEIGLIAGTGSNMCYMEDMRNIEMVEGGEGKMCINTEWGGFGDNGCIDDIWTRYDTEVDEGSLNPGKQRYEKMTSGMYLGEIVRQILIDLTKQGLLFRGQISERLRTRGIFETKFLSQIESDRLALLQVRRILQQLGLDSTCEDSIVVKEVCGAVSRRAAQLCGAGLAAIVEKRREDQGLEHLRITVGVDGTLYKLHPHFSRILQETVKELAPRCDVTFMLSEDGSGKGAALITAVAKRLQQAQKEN
#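 Assay system: recombinant HKDC1 hexokinase; detection: coupled resazurin fluorescence, excitation 525 nm, emission 613 nm; benchmarks: DMSO-plus-enzyme-mix negative control, buffer-substituted positive control; compound dosing: single 20 µM dose; schedule: 90 min at room temperature in dark; also added: glucose plus 1 mM ATP as hexokinase substrates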
# PfGluPho inh = PfG6PD (Plasmodium falciparum) enzyme inhibition; PfGluPho enzyme, NADPH resazurin-diaphorase fluorescence; inhibition, % at 20 µM; hit rate 0.78% among 350,000; AID 504690;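 active = inhibition reaching at least a set limit at 20 µM in the primary screen, cut at about 59% in these data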;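 also: 0% = DMSO wells with substrate and 100% = DMSO wells lacking glucose-6-phosphate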
# G6PDH counter = inhibits Leuconostoc G6PDH, flagging false hits in G6PDH-based assays. inhibition, % at 5 µM. hit rate 0.12% among 200,000. Purified L. mesenteroides G6PDH, diaphorase/resazurin coupled fluorescence, 45 min. AID 1020; in the data active = inhibition above about 50%
# Diaphorase inh = counter-screen for diaphorase-based assays: diaphorase inhibitors and chemical oxidizers | diaphorase resazurin-to-resorufin fluorescence, NADH, 16 min; bacterial (C. kluyveri) enzyme, not human | inhibition, % at 20 µM | hit rate 0.69% among 190,000;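 active = primary screen inhibition at 20 µM above a set limit, cut at about 50% in these data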;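 also: plate controls were DMSO with full reaction for no effect and wells lacking NADH for full effect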
#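 controls = No-NADH positive control and DMSO neutral control | system = Clostridium kluyveri diaphorase enzyme | timing = reaction incubation of 16 min at room temperature | signal = resorufin fluorescence 544/590 nm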
# PfG6PD confirm = confirmation of Plasmodium falciparum G6PD inhibitors. hit rate 34% among 2,400. recombinant PfGluPho, NADPH-diaphorase-resazurin fluorescence. inhibition, % at 20 µM. shares compounds with PfGluPho inh;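 active = inhibition of at least 50% at 20 µM in any single replicate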;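 also: 0% = DMSO with substrate and 100% = DMSO lacking glucose-6-phosphate substrate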
# Diaphorase 10uM = inhibits diaphorase or oxidizes, flagging false PfG6PD hits | shares compounds with PfGluPho inh | diaphorase-coupled resazurin reduction, fluorescence, NADPH 10 uM | inhibition, % at 20 µM | hit rate 39% among 820 | AID 504862;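 active = average inhibition reaching 50% or more with the compound at 20 µM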;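 also: resorufin red fluorescence formed as diaphorase reduces resazurin using NADPH; 0% = DMSO with enzyme and 100% = DMSO without enzyme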
# Diaphorase 30uM = counter-screen for P. falciparum G6PD inhibitors: diaphorase inhibitors, oxidizers | shares compounds with PfGluPho inh | Diaphorase/resazurin coupled assay, resorufin fluorescence, 30 uM NADPH | inhibition, % at 20 µM | hit rate 29% among 820;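 active = inhibition averaging 50% or more, tested at 20 µM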;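 also: 0% = DMSO with enzyme and 100% = DMSO wells lacking diaphorase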
# * = called active by the depositor; x = no result shown. Only some compounds are listed: those with a hit (about 1.2% of all), similar ones and a draw of the others.
SMILES,HKDC1 inh,PfGluPho inh,G6PDH counter,Diaphorase inh,PfG6PD confirm,others
O=C(CCNC(=O)c1ccco1)NCc1ccc(F)cc1,-3,3,x,x,x,
COC(=O)c1ccccc1NC(=O)c1sc(=S)n(C)c1N,-2,63*,5,12,40,
Cc1ccc(-n2nnnc2C(Cl)(Cl)c2nnnn2-c2ccc(C)cc2)cc1,14,72*,0,29,43,
Cc1ccc(CNc2nc(C)c(C(=O)N(C)C)s2)cc1,-4,1,x,x,x,
O=C1/C(=C/C=C/c2ccco2)SC(=S)N1NS(=O)(=O)c1ccccc1,29,28,x,x,x,
O=[N+]([O-])c1cccc(CSC2=NCCN2S(=O)(=O)c2ccccc2)c1,2,72*,x,x,19,
CCOC(=O)c1ccc(-n2c(N)c(C(=O)NCc3ccco3)sc2=S)cc1,-12,83*,4,25,38,
CC(=O)C(Sc1nc(N(C)C)nc(N(C)C)n1)C(=O)Nc1ccccc1 (centres undefined),-12,3,-4,25,x,
COc1cc(CNS(=O)(=O)c2ccc3c(c2)CC(C)N3C(C)=O)cc(OC)c1OC (centres undefined),3,-4,x,x,x,
Cc1ccc(O)c(N=Cc2ccc(C)s2)c1,16,67*,36,35,20,
Cc1ccc(O)c(NC(=O)CSc2n[nH]c(-c3ccccc3)n2)c1,7,-5,x,x,x,
COc1ccc(C[C@@H]2OC3(C=CC(=O)C=C3)O[C@H]2Cc2ccc(OC)cc2)cc1,32,62*,x,x,20,
Cc1cc(-n2c(C)cc(C(=O)COc3cccnc3[N+](=O)[O-])c2C)no1,10,6,x,x,x,
O=C1c2cccc3c(N4CCCCC4)ccc(c23)C(=O)N1CCO,19,5,5,38,x,
CCCCCCCCC(=O)N/N=C/c1cccc(Br)c1,22,81*,12,12,11,
COc1cc(/C=C2\OC(=O)c3c(OC)cccc32)ccc1O,8,74*,3,8,14,
CN(C)S(=O)(=O)c1ccc(NC(=O)CSc2nnc(-c3ccco3)n2N)cc1,-5,13,x,x,x,
CC/C(=N\Nc1ccc([N+](=O)[O-])cc1)c1ccccc1,-6,74*,-11,-6,-15,
C=CCCC(=O)N1CCCC(C(=O)c2cccc(OC)c2)C1 (centres undefined),-3,4,x,x,x,
CC(=O)Nc1ccc(S(=O)(=O)NNc2ccc([N+](=O)[O-])cc2)cc1,2,75*,x,x,33,
COCCOc1ccc(C(F)(F)F)cc1NC(=O)CN1C(=O)NC2(CCc3ccccc32)C1=O (centres undefined),3,19,x,x,x,
Cc1ccc(N2CCN(S(=O)(=O)c3nnc(NC(=O)c4ccccc4)s3)CC2)cc1,-5,14,x,x,x,
CCOc1ccc(NC(=O)Cn2sc3nc(C)cc(C)c3c2=O)cc1,-2,104*,x,x,90*,Diaphorase 10uM=-30;Diaphorase 30uM=-21
CCOC(=O)c1sc(N/N=C/c2cccc(C)c2)nc1C,-5,-2,-3,18,x,
Cc1ccc(-c2c(C(=O)N/N=C/c3sccc3C)nnn2-c2nonc2N)cc1,2,88*,x,x,45,
SMILES,HKDC1 inh,PfGluPho inh,G6PDH counter,Diaphorase inh,PfG6PD confirm,others
CCC(=O)OCCNc1cc(Sc2nc3ccccc3s2)c2nonc2c1[N+](=O)[O-],14,79*,21,58*,64*,Diaphorase 10uM=-5;Diaphorase 30uM=-6
Cc1cc(C(=O)N/N=C/c2cccc([N+](=O)[O-])c2)c(C)n1-c1ccccc1,-2,60*,-7,19,28,
O=C(c1ccc(Cl)cc1)c1ccc(CN2C(=O)c3ccccc3C2=O)o1,7,-2,5,17,x,
O=c1c2ccccc2c(-c2cccc(C(F)(F)F)c2)nn1-c1ccccc1,5,16,x,x,x,
CCOc1ccc(S(=O)(=O)NCc2ccccc2Cl)cc1C(N)=O,1,75*,9,-22,32,
O=C(COC(=O)/C=C/c1ccc([N+](=O)[O-])cc1)Nc1ccc2[nH]c(=O)[nH]c2c1,5,7,x,x,x,
Cc1ccc(S(=O)(=O)Oc2cccc(/C=N/n3cnnc3)c2)cc1,-1,77*,6,11,37,
CC(=O)Nc1ccc2c(c1)Cc1cc(N3C(=O)C=CC3=O)ccc1-2,-5,111*,x,x,100*,Diaphorase 10uM=-14;Diaphorase 30uM=-15
Cc1ccc2nc3sc(C(=O)N4CCOCC4)c(N)c3cc2c1,3,84*,2,15,52*,Diaphorase 10uM=61*;Diaphorase 30uM=40
Oc1ccc(Cl)cc1/C=C/c1ccc2cccc(O)c2n1,-8,74*,11,25,-5,
Cc1ccc(NC(=O)CCCn2nc(C)c3c(C)n(-c4ccccc4)nc3c2=O)cc1C,2,64*,x,x,27,
CN(C)S(=O)(=O)c1ccc2c(c1)nc(CCC(=O)NCC(=O)Nc1ccc(F)c(F)c1F)n2C,x,-9,x,x,x,
O=C(Nc1c(Br)cc2c(c1Br)Cc1ccccc1-2)C(Cl)Cl,-2,12,x,x,x,
c1ccc(-c2nnc3sc(-c4csc5c4CCCC5)nn23)cc1,2,73*,-26,3,3,
Cc1ccc(C(=O)/C=C/C(=O)c2ccc(C)cc2)cc1,16,76*,3,1,51*,Diaphorase 10uM=-26;Diaphorase 30uM=-28
Nc1nc(Sc2ccc([N+](=O)[O-])c3nonc23)c2[nH]cnc2n1,24,122*,x,x,109*,Diaphorase 10uM=97*;Diaphorase 30uM=85*
Cc1onc(-c2ccccc2)c1C(=O)N/N=C(\N)COc1ccc(Cl)cc1,-23,-23,-11,14,x,
N#Cc1ccsc1NC(=O)C1=COCCO1,2,-3,x,x,x,
COc1cc(/C=N/N2CCN(C3c4ccccc4-c4ccccc43)CC2)cc(OC)c1O,16,76*,-11,27,17,
COc1ccc(O)c(C(=O)C2c3ccccc3C(=O)N2c2ccc(C)cc2)c1 (centres undefined),3,66*,x,x,-6,
CCSS(=O)(=O)c1cccc2cccnc12,2,80*,x,x,2,
CSCCOC(=O)C1=C(C)Nc2ccc(C)cc2S1,-2,60*,-3,32,-6,
Cc1ccc(NC(=S)Nc2ccccn2)cc1C,-1,5,x,x,x,
